{"source": "paper PMC11483317", "about": "(Heliyon, 2024)", "key": {"[1]": {"test_system": "brain capillary endothelial cells and astrocytes", "conditions": "cited from earlier work; for % of initial radioactivity in the abluminal medium: same bovine BBB model"}, "[2]": {"test": "Passage / apparent permeability across hBLEC monolayer", "assay_type": "in vitro ADME, human", "conditions": "human, pH 7.4, apparent coefficient permeability (Papp), 10 μM, 180 min after transport across hBLECs", "in_short": "(§1)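 Test lipid at 1 or 10 µM in 500 µL Ringer–HEPES (pH 7.4) on the luminal side of hBLEC/pericyte co-culture inserts. Inserts moved to fresh 1.5 mL buffer wells at 30, 60, 120 and 180 min. Media lipids extracted by Bligh–Dyer and quantified by C18 LC-MS. %/min = quantity crossed ÷ initial luminal quantity ÷ time. Papp calculated per an earlier method. Mean ± SD, n = 3.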"}, "hBLECs [3]": {"test_system": "hBLECs", "test": "Passage / apparent permeability across hBLEC monolayer", "assay_type": "in vitro ADME, human", "in_short": "as §1"}, "[4]": {"test_system": "hBLECs of the human BBB model", "test": "Toxicity assessment: hBLEC monolayer tightness by Lucifer yellow permeability", "assay_type": "cell-based", "in_short": "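Integrity check run alongside transport, on PET inserts in Ringer–HEPES (pH 7.4, 37 °C). Lucifer yellow added luminally with test lipid (1 and 10 µM) or 1% DMSO as toxicity control. Abluminal sampled at 30–180 min, luminal at 180 min. Fluorescence read at ex 490/em 525 nm. Permeability divided by 1.12 cm² insert area gives Pe (cm/min), compared with untreated cells. Mean ± SD, n = 3.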"}, "hBLECs [5]": {"test_system": "hBLECs", "test": "Intracellular accumulation in hBLECs, LC-MS", "assay_type": "in vitro ADME, human", "conditions": "180 min after incubation", "in_short": "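Human BBB model: cord-blood CD34+-derived endothelial cells on PET inserts, co-cultured ≥6 days with brain pericytes (37 °C, 5% CO2) to give hBLECs. Test lipid at 1 or 10 µM in 500 µL Ringer–HEPES (pH 7.4), luminal side, for 180 min. Cell lipids extracted by Folch method, quantified by C18 LC-MS, and expressed as % of initial concentration. Triplicates.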"}, "brain DHA": {"test_system": "brain DHA", "conditions": "normal adult mice, dietary; cited from earlier work"}, "brain": {"test_system": "brain", "conditions": "20-days-old rats, tail vein perfusion 30 s; cited from earlier work"}}, "note": "Entries after “also recorded” stand apart in the source; their conditions may differ.", "data": [{"compound": "CC/C=C\\C/C=C\\C/C=C\\C/C=C\\C/C=C\\C/C=C\\CCC(=O)O[C@H](COC(=O)CCCCCCCCCCCCCCC)COP(=O)([O-])OCC[N+](C)(C)C", "note": "[PC-DHA, 1-palmitoyl,2-docosahexaenoyl-sn-glycero-3-phosphatidylcholine]", "values": [{"measurement": "% of initial radioactivity in the abluminal medium", "setting": "[1]", "result": 4, "unit": "%"}]}, {"compound": "CC/C=C\\C/C=C\\C/C=C\\C/C=C\\C/C=C\\C/C=C\\CCC(=O)OC(COC(C)=O)COP(=O)([O-])OCC[N+](C)(C)C", "note": "(stereo not drawn) [AceDoPC, 1-acetyl,2-docosahexaenoyl-glycerophosphocholine]", "values": [{"measurement": "% of initial radioactivity in the abluminal medium", "setting": "[1]", "result": 7.5, "unit": "%"}]}, {"compound": "CC/C=C\\C/C=C\\C/C=C\\C/C=C\\C/C=C\\C/C=C\\CCC(=O)O", "note": "[DHA, Docosahexaenoic acid]", "values": [{"measurement": "Papp at 180 min, 10 μM", "setting": "[2]", "result": 26, "unit": "×10⁻⁶ cm/s"}, {"measurement": "percentage of passage per min (lipids recovered in abluminal medium)", "setting": "hBLECs [3]; 10 μM, 30 min post-incubation", "result": 0.54, "unit": "%"}, {"measurement": "percentage of passage per min (lipids recovered in abluminal medium)", "setting": "hBLECs [3]; 10 μM, 120 min post-incubation", "result": 0.40, "unit": "%"}, {"measurement": "apparent coefficient permeability (Papp)", "setting": "hBLECs [3]; 10 μM, 180 min after transport across hBLECs", "result": 26.04, "unit": "×10⁻⁶ cm/s"}, {"measurement": "percentage of passage per minute (constant)", "setting": "hBLECs [3]; constant over the 180 min transport", "result": "around 0.5 % per minute"}, {"measurement": "toxicity towards hBLECs (from LY permeability)", "setting": "[4]; 10 μM", "result": "absence of toxicity"}, {"measurement": "% of initial radioactivity in abluminal medium", "setting": "[1]; 5 μM, incubation 240 min", "result": 5, "unit": "%"}, {"measurement": "% of initial radioactivity in the abluminal medium", "setting": "[1]", "result": 4.5, "unit": "%"}, {"measurement": "intracellular accumulation in hBLECs", "setting": "hBLECs [5]; 1 μM", "result": "lower than the limit of detection; also recorded: under the limit of quantification"}, {"measurement": "intracellular accumulation in hBLECs", "setting": "hBLECs [5]; 10 μM", "result": "3.11 ± 1.24", "unit": "%"}, {"measurement": "increase of levels of brain DHA", "setting": "brain DHA", "result": "did not significantly increase"}, {"measurement": "recovered in the brain, % of injected radioactivity", "setting": "brain", "result": "0.3–0.4%"}]}, {"compound": "Lucifer Yellow", "values": [{"measurement": "BBB permeability to Lucifer yellow (control permeability)", "setting": "[4]; control cells, absence of test lipids, 180 min", "result": "0.55 ± 0.06 x 10^−3 cm min^−1"}]}]}
